Assay outcomes as filed in PubChem.
hERG rescue – hERG (human) protection from proarrhythmic block; 310,000 tested, 0.51% active; activation (rescue from dofetilide block), less the hit threshold, % at 10 µM; Q12809; CHO-hERG, FluxOR thallium flux, dofetilide IC70 present;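 active means activation above the mean of controls blocked by dofetilide plus 5 SD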;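 further: thallium influx through hERG after potassium depolarization seen as dye fluorescence rise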
KCNK3 inh – human KCNK3 channel inhibition, primary screen; O14649; CHO-KCNK3 thallium flux, FluxOR fluorescence; stronger effect = lower value; B-score at 10 µM; 340,000 tested, 0.84% active;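 active means B-score under library mean minus 4 SD, starting fluorescence ratio at most library mean plus 5 SD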;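 further: more negative B-score means stronger inhibition of thallium flux through KCNK3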
KCNQ1 act – potentiates or activates the human KCNQ1 potassium channel; P51787; B-score at 10 µM; 310,000 tested, 0.35% active; CHO-K1 KCNQ1, thallium flux FluxOR fluorescence; stronger effect = higher value;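 active means fluorescence ratio B-score, a plate-corrected score, at least three library SD, with initial intensity B-score within 5 SD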
Target sequence (P51787 whole entry, looked up): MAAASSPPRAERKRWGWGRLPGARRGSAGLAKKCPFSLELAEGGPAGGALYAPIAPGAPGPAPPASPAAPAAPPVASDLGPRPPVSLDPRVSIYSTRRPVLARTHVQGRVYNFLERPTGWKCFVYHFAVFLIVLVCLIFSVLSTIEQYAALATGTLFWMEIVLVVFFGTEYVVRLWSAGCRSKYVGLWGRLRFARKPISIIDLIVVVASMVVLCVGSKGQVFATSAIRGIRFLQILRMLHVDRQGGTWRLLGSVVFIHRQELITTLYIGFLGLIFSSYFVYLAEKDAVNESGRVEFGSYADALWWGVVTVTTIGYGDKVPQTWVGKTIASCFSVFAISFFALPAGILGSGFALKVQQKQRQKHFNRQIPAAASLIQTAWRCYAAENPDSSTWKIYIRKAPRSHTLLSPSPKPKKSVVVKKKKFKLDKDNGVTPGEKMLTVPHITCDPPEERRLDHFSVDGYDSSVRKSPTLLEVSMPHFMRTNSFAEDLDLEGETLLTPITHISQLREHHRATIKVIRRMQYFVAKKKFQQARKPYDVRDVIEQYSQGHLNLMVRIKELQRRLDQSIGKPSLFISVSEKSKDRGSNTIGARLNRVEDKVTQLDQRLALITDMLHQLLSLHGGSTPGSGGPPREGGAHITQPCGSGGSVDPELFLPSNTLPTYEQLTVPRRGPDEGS
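Assay system: CHO-K1 cells stably expressing KCNQ1. Medium: assay buffer for compound exposure, DMSO matched across wells. Timing: 37 °C overnight plating, 90-min dark dye load, 20-min compound pretreatment. Signal: kinetic FluxOR fluorescence, 10 s baseline plus 110 s post-stimulus.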
PHOSPHO1 inh – inhibitors of human PHOSPHO1 phosphatase; Q8TCT1; recombinant PHOSPHO1, absorbance phosphatase assay; inhibition, % at 13.3 µM; 290,000 tested, 1.1% active; AID 1565; in the data active means inhibition above about 60%
KCNK9 inh – blocks the human KCNK9 two-pore domain potassium channel. Q9NPC2. HEK293 KCNK9, FluxOR thallium flux fluorescence; stronger effect = lower value. B-score at 10 µM. 310,000 tested, 1.2% active;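 active means ratio B-score over 3 SD below the library mean, with starting fluorescence within 5 SD of its mean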;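 further: negative B-score means less thallium flux so channel inhibition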
KCNQ1 block – human KCNQ1 channel inhibition | AID 2642 | 310,000 tested, 1.3% active | B-score at 10 µM | CHO-K1 KCNQ1, FluxOR thallium flux fluorescence; stronger effect = higher value;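 active means compounds whose thallium flux B-score, printed positive for inhibition, exceeds three library SD while starting fluorescence stays within three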;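 further: channel opened by potassium depolarization with thallium stimulus after 20 min compound exposure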
KCNK9 inh conf – confirmation of human KCNK9 potassium channel inhibitors. shares compounds with KCNK9 inh. HEK293 KCNK9 cells, FluxOR thallium flux fluorescence. inhibition, % at 10 µM. 4,900 tested, 43% active. AID 492992;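 active means thallium signal inhibited by more than 5 SD of the compound-free buffer control wells, on both duplicate plates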
Kir2-1 spec – mouse Kir2.1 off-target activity of KCNK9 modulators. shares compounds with KCNK9 inh. Kir2.1 cells, FluxOR thallium flux fluorescence. inhibition, % at 10 µM. AID 492993. 4,900 tested, 4% active;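 active means thallium signal drop more than 5 SD beyond the mean of the no-compound control wells, seen in both duplicate plates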;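 further: signal is fluorescence rise after thallium addition divided by baseline fluorescence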
KCNK9 uninduced – second counter-screen for KCNK9 modulators: effect in non-induced cells; shares compounds with KCNK9 inh; non-induced KCNK9-HEK293, FluxOR thallium flux; inhibition, % at 10 µM; 4,900 tested, 40% active; AID 492997;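 active means thallium signal drop beyond 5 SD of the untreated control mean, on both duplicate plates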
Numbers stand for hits; – = inactive; · = no result shown. Most compounds without a hit are left out; they make up all but 4% or so of the library.

SMILES | hERG rescue | KCNK3 inh | KCNQ1 act | PHOSPHO1 inh | KCNK9 inh | KCNQ1 block | KCNK9 inh conf | Kir2-1 spec | KCNK9 uninduced
CC1SCC(NC(=O)c2ccc(Cl)cc2)CS1 (configuration not stated) | – | – | – | – | -14.1 | – | – | – | 24.0%
COc1ccc(CN(C)Cc2nc(Cc3cccc(F)c3)no2)c2cccnc12 | – | – | – | – | – | – | · | · | ·
CCc1ccc2[nH]c(=O)c(CN(Cc3ccco3)S(=O)(=O)c3ccc4c(c3)OCCO4)cc2c1 | – | – | – | – | – | – | · | · | ·
O=[N+]([O-])c1cccc2ccc(/C=C/c3ccc(F)cc3)nc12 | – | – | – | – | -13 | – | 48% | – | 32%
CCc1ccccc1NC(=S)N=Nc1c(O)n(C)c2ccc(S(=O)(=O)N3CCOCC3)cc12 | – | – | – | – | – | – | · | · | ·
CCCOc1ccc(CSC(CC(=O)O)C(=O)O)cc1 (configuration not stated) | – | – | – | – | – | – | · | · | ·
CCNC(=O)NC(=O)CN(C)c1ccccc1 | – | – | – | – | – | – | · | · | ·
CCCCCN1C=CC=C/C1=C\C=C(C#N)C#N | – | – | – | – | – | – | · | · | ·
O=C(/C=C/NNC(=O)c1cccc(Br)c1)c1cccc(Br)c1 | – | -9 | – | – | -9 | – | 38% | – | 34%
COc1ccc(Nc2cc(C(=O)NCCCOC(C)C)c3ccccc3n2)c(OC)c1 | – | – | – | – | – | – | · | · | ·
CCOc1ccc(Nc2nc(Cc3nnc(SCC(=O)c4ccc(C)c(C)c4)o3)cs2)cc1 | – | – | – | – | – | – | – | – | –
CC(C)(C)n1nnnc1C(c1ccc(C(F)(F)F)cc1)N(Cc1ccccc1)Cc1ccco1 (configuration not stated) | – | – | – | – | -10.7 | 6 | 52.0% | – | 33.0%
COCc1c(C(=O)OCC(=O)c2c(N)n(CC(C)C)c(=O)n(C)c2=O)oc2ccccc12 | – | – | – | – | – | – | · | · | ·
COc1ccc(-c2csc(Nc3ncccc3C)n2)cc1OC | – | – | – | – | – | – | · | · | ·
CCN(CC)S(=O)(=O)c1ccc(N2CCOCC2)c(NC(=O)c2cc3ccccc3oc2=O)c1 | – | – | – | – | -12 | – | 55% | – | –
COc1ccc(NC2CCCN(C(=O)CCC3=NNC(=O)CC3)C2)cc1 (configuration not stated) | – | – | – | – | – | – | · | · | ·
CCOC(=O)C1=C(CC)Nc2ccccc2N=C1NC(=O)c1oc2ccccc2c1C | – | – | – | – | -11 | – | 35% | – | 27%
Cc1ccccc1NC(=O)c1ccc([N+](=O)[O-])o1 | – | – | – | – | – | – | · | · | ·
CCOC(=O)c1c(NC(=O)CSc2c[nH]c3ccccc23)sc2c1CCC2 | – | – | – | – | – | – | – | – | –
CCOC(=O)c1cc(C#N)c(SCc2cccc3ccccc23)nc1C | – | – | – | – | – | – | · | · | ·
Cc1c(C(=O)OCC(=O)c2c(N)n(CC(C)C)c(=O)n(C)c2=O)oc2ccccc12 | – | – | – | – | – | – | – | – | –
Cc1ccc(-c2noc(CSc3nnc(Cc4ccccc4)n3-c3cccc(C)c3)n2)cc1 | – | – | – | – | -9.9 | – | – | – | 30%
Cc1ccc(COc2cccc3c2CCN(Cc2ccc(F)cc2)C3=O)cc1 | – | – | – | – | -10 | – | 74% | – | 41%
CC1(c2ccc3c(c2)OCO3)NC(=O)N(CC(=O)c2ccc[nH]2)C1=O (configuration not stated) | – | – | – | · | – | – | · | · | ·
COc1ccc(-n2c(SC(C)C(=O)N3CCOCC3)nc3ccccc3c2=O)cc1 (configuration not stated) | – | – | – | – | – | – | · | · | ·
SMILES | hERG rescue | KCNK3 inh | KCNQ1 act | PHOSPHO1 inh | KCNK9 inh | KCNQ1 block | KCNK9 inh conf | Kir2-1 spec | KCNK9 uninduced
COc1ccc(C(=O)NC(C)c2nc3ccccc3[nH]2)cc1OC (configuration not stated) | – | – | – | – | – | – | · | · | ·
COc1ccc(-n2nc3c(N4CCC(C(=O)N5CCCCCC5)CC4)nnc(C)c3c2C)cc1 | – | – | – | – | – | – | · | · | ·
CCc1nnc(NC(=O)c2ccc(Cl)c(S(=O)(=O)N3CCc4ccccc43)c2)s1 | – | – | – | – | -12.7 | – | 67.5% | – | 41.5%
CCC(C(=O)Nc1nc(C)c(C(=O)OC)s1)c1ccccc1 (configuration not stated) | – | – | – | – | -9.4 | – | 30% | – | 26%
COCCn1c(SCc2cccc([N+](=O)[O-])c2)nc2ccccc2c1=O | – | – | – | – | -8.8 | – | 64% | – | 30%
CC(=O)Cc1nsc(NC(=O)c2ccccc2)n1 | – | – | – | – | – | – | · | · | ·
O=c1c(Cc2ccc(Cl)cc2)c(O)ccn1Cc1ccccc1 | – | – | – | – | – | – | · | · | ·
Cc1cc(OCc2ccc(F)cc2)nc(-c2ccccc2O)n1 | – | – | – | – | -10.2 | – | 66.5% | – | 37.0%
Cc1ccccc1C1=NC(C(F)(F)F)(C(F)(F)F)c2c(n(C)c(=O)n(C)c2=O)N1 | – | – | – | – | – | – | · | · | ·
Cc1ccc(/C=N/Nc2nc(C(C)(C)C)cs2)o1 | 10 | – | 18 | – | – | – | – | – | –
COC(=O)c1ccc(COc2ccccc2/C=C(\C#N)C(=O)Nc2c(C)cc(C)cc2C)cc1 | – | – | – | – | -15.8 | – | 77.5% | – | 28.5%
COc1ccc(NC(=O)CCCC(=O)O)cc1Cl | – | – | – | – | – | – | · | · | ·
CCC1=C(OC(=O)N(CC)CC)N2C(=O)OC(=NCCc3c[nH]c4ccccc34)[C@]2(Cc2ccccc2)[C@H]2C1=CC[C@H]1C(=O)N(C)C(=O)[C@H]12 | – | – | – | – | -9.5 | – | 41% | – | 40%
O=C(C[n+]1ccc(/C=N/O)cc1)N1CCCCC1 | – | – | – | – | – | – | · | · | ·
CCc1ccc(S(=O)(=O)Nc2cc(SCC(=O)O)c(O)c3ccccc23)cc1 | – | – | – | – | – | – | · | · | ·
Cc1ccc(S(=O)(=O)N2CCCCC2)cc1C(=O)N(CCc1ccccc1)Cc1ccccc1 | – | – | – | · | -16 | – | 79% | – | 43%
CCOc1ccc2nc(SCC(=O)NCc3ccc(OC)c(OC)c3)[nH]c2c1 | – | – | – | – | – | – | · | · | ·
O=C(CN1C(=O)S/C(=C\C=C\c2ccccc2)C1=O)Nc1ccccc1C(=O)O | – | – | – | – | – | – | – | – | –
Cc1nc(N)[nH]c(=O)c1CC(=O)OCCCl | – | – | – | – | – | – | · | · | ·
COC(=O)CSc1nc(SCc2ccccc2Cl)nc2c1CCCC2 | – | – | – | – | – | – | – | – | –
CCSc1cc(N2CCCC2)nc(-c2ccc(C)cc2)n1 | – | – | – | – | – | – | · | · | ·
COc1cc(-c2nc(-c3ccccc3)c(-c3cccs3)[nH]2)cc(OC)c1O | – | – | – | – | -10 | – | 51% | – | –
